Calls of active or inactive are those of the source. The rule behind the calls is not given here. Peptide text beside a SMILES is read from it. * marks the point of attachment. Cbz = O=C(OCc1ccccc1)*
Columns and labels:
Homo sapiens [1] = organism: Homo sapiens; assay: Inhibition of calpain (unknown origin) at >10 uM
Homo sapiens [2] = organism: Homo sapiens; assay: Inhibition of cathepsin (unknown origin) at >10 uM
[3] = target: T1, Proteasome Macropain subunit MB1 (Homo sapiens, UniProt P28074); assay: Inhibition of chymotrypsin-like activity of human 20S proteasome beta 5 subunit assessed as hydrolysis of succinyl-LLVY-AMC fluorogenic substrate measured for 1 hr by fluorometric analysis
T1 sequence (P28074 whole entry): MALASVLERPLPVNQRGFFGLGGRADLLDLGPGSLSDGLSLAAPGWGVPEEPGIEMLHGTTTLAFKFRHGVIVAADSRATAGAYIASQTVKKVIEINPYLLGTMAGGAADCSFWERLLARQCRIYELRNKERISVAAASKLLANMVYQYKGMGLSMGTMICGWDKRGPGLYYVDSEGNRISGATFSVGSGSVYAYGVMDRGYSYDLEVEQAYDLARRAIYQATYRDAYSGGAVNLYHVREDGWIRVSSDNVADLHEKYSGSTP
Procedure, shortened: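 Purified human 20S proteasome (0.1 µg) incubated at 37 °C with 50 µM succinyl-LLVY-AMC (CT-L) or 20 µM Z-LLE-AMC (PGPH) and compound at 0.01–10 µM in 25 mM HEPES, 0.5 mM EDTA, 0.03% SDS. IC50 taken from inhibition curve; means of three experiments.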

[4] = target: T2, Proteasome Macropain subunit MB1 (Homo sapiens) (UniProt P28074); assay: Inhibition of biotin-labeled belactosin A binding to human 20S proteasome beta 5 subunit at 100 uM preincubated for 1 hr followed by biotin-labeled belactosin A treatment measured after 1 hr by Western blotting analysis
T2 sequence (whole entry): T1 sequence (P28074 whole entry)
Procedure, shortened: (§1)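 Purified human 20S proteasome preincubated 1 h at 37 °C with varying compound levels, then biotin-belactosin A added to 1 µM for a further 1 h. Proteins separated by SDS-PAGE, blotted to PVDF, milk-blocked; biotin-labelled subunits detected with streptavidin-HRP and ECL.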

[5] = target: T3, Proteasome component C5 (Homo sapiens) (UniProt P20618); assay: Inhibition of biotin-labeled belactosin A binding to human 20S proteasome beta 1 subunit at 10 uM preincubated for 1 hr followed by biotin-labeled belactosin A treatment measured after 1 hr by Western blotting analysis; procedure, shortened: as §1
T3 sequence (whole entry): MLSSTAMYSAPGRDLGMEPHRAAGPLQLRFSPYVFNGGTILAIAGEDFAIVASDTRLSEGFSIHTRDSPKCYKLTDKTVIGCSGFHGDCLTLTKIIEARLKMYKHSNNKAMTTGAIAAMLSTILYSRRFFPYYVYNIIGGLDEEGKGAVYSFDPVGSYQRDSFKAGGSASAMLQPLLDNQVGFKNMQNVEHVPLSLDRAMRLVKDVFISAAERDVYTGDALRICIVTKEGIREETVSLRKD

[6] = target: T2, Proteasome Macropain subunit MB1 (Homo sapiens); assay: Inhibition of biotin-labeled belactosin A binding to human 20S proteasome beta 5 subunit at 1 to 100 uM preincubated for 1 hr followed by biotin-labeled belactosin A treatment measured after 1 hr by Western blotting analysis; procedure, shortened: as §1
[7] = target: T3, Proteasome component C5 (Homo sapiens); assay: Inhibition of biotin-labeled belactosin A binding to human 20S proteasome beta 1 subunit preincubated for 1 hr followed by biotin-labeled belactosin A treatment measured after 1 hr by Western blotting analysis; procedure, shortened: as §1
HeLa [8] = assay: Induction of apoptosis in human HeLa cells assessed as PARP cleavage after 24 hrs by Western blotting analysis; assay type: functional, cell-based
Procedure, shortened: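 HeLa cells seeded 4×10^5 cells/well, incubated 24 h with varying compound concentrations; PARP cleavage detected in lysates by Western blotting.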

[9] = Cytotoxicity against ER-negative HEK293 cells after 48 hrs by MTT assay; assay type: cell-based; details: human
Procedure, shortened: (§2)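 HEK293 (DMEM) or HL-60 (IMDM) cells, each with 10% FBS plus penicillin/streptomycin, seeded 5×10^3 cells/well in duplicate. Exposed 48 h to compound at […]. MTT reduction read as 560/750 nm absorbance ratio after HCl/2-propanol extraction. CyT50 from inhibition curve; means of triplicate.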

HeLa [10] = assay: Inhibition of proteasome in human HeLa cells assessed as accumulation of ubiquitinated proteins at 60 uM after 24 hrs by Western blotting analysis; assay type: cell-based
Procedure, shortened: (§3)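 HeLa cells, 4×10^5 cells/well, treated 24 h with compound; vehicle control 0.25% DMSO. Lysed in Tris–HCl/2% SDS/glycerol buffer with protease and phosphatase inhibitors; 30 µg protein run on SDS-PAGE, PVDF blot probed with anti-ubiquitin (1:200), actin as loading reference, HRP secondary, ECL detection.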

HL-60 = assay: Cytotoxicity against […] human HL60 cells after 48 hrs by MTT assay; assay type: functional; details: HL-60, 48 h; procedure, shortened: as §2
[11] = target: T1, Proteasome Macropain subunit MB1; assay: Noncompetitive inhibition of chymotrypsin-like activity of human 20S proteasome beta 5 subunit assessed as hydrolysis of succinyl-LLVY-AMC fluorogenic substrate Lineweaver-Burk plot analysis
HeLa [12] = assay: Cell cycle arrest in human HeLa cells assessed as accumulation at sub G1 phase at 10 uM after 24 hrs by propidium iodide staining-based flow cytometric analysis (reference value: 2.2%); assay type: functional
[13] = target: T3, Proteasome component C5 (Homo sapiens); details: 10 to 20 uM
HeLa [14] = assay: Inhibition of proteasome in human HeLa cells assessed as accumulation of ubiquitinated proteins at 10 uM after 24 hrs by Western blotting analysis; assay type: cell-based; procedure, shortened: as §3
[15] = target: Proteasome Macropain subunit (Homo sapiens) (UniProt P49721); details: 10 to 20 uM
Chain of Proteasome Macropain subunit (Homo sapiens) (P49721 whole entry): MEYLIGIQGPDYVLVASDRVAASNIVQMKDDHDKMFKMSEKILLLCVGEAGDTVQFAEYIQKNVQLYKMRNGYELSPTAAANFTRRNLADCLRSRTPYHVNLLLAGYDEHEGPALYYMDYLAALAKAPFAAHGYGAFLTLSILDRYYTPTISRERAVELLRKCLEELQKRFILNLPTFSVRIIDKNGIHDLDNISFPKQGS

[16] = target: T2, Proteasome Macropain subunit MB1 (Homo sapiens); details: 10 to 20 uM
[17] = target: Proteasome Macropain subunit (Homo sapiens) (UniProt P49721); assay: Inhibition of trypsin-like activity of human 20S proteasome beta 2 subunit assessed as hydrolysis of Boc-LRR-AMC fluorogenic substrate at 10 uM measured for 1 hr by fluorometric analysis relative to control; design: scale not given: the % may be the effect or the level left
[18] = target: T3, Proteasome component C5 (Homo sapiens); assay: Inhibition of PGPH-like activity of human 20S proteasome beta 1 subunit assessed as hydrolysis of Z-LLE-AMC fluorogenic substrate at 10 uM measured for 1 hr by fluorometric analysis relative to control; design: scale not given: the % may be the effect or the level left
[19] = target: T2, Proteasome Macropain subunit MB1 (Homo sapiens); assay: Inhibition of chymotrypsin-like activity of human 20S proteasome beta 5 subunit assessed as hydrolysis of succinyl-LLVY-AMC fluorogenic substrate at 10 uM measured for 1 hr by fluorometric analysis relative to control; design: scale not given: the % may be the effect or the level left

CCC(=C(c1ccc(OCCN2CCOCC2)cc1)c1ccc(OCCN2CCOCC2)cc1)c1ccccc1
inhibition (Homo sapiens [1]): inactive
inhibition (Homo sapiens [2]): inactive
IC50 [3]: 7.19 µM

c1cc(OCCN2CCCCCC2)ccc1Cc1ccc(OCCN2CCCCCC2)cc1
inhibition [4]: Active
inhibition [5]: Active
inhibition [6]: Active
inhibition [7]: Dose-dependent effect
IC50 [3]: 0.67 µM
Activity (HeLa [8]): Dose-dependent effect
CC50 at 48 h [9]: 10.9 µM
inhibition (HeLa [10]): Active
CC50 (HL-60): 14.5 µM

c1ccc(C(=C(c2ccc(OCCN3CCCCCC3)cc2)c2ccc(OCCN3CCCCCC3)cc2)c2ccccc2)cc1
Ki [11]: 1.1 µM
IC50 [3]: 1.18 µM
CC50 at 48 h [9]: 23.2 µM
CC50 (HL-60): > 30 µM

CCC(=C(c1ccc(OCCCN2CCCC2)cc1)c1ccc(OCCCN2CCCC2)cc1)c1ccccc1
inhibition (Homo sapiens [1]): inactive
inhibition (Homo sapiens [2]): inactive
IC50 [3]: > 10 µM

CCCCC(CCCC)=C(c1ccc(OCCN2CCCCCC2)cc1)c1ccc(OCCN2CCCCCC2)cc1
IC50 [3]: > 10 µM
CC50 at 48 h [9]: > 30 µM
CC50 (HL-60): 25.3 µM

CCC(=C(c1ccc(OCCN(CC)CC)cc1)c1ccc(OCCN(CC)CC)cc1)c1ccccc1
inhibition (Homo sapiens [1]): inactive
inhibition (Homo sapiens [2]): inactive
IC50 [3]: > 10 µM

C=C(c1ccc(OCCN2CCCCCC2)cc1)c1ccc(OCCN2CCCCCC2)cc1
IC50 [3]: 1.04 µM
CC50 at 48 h [9]: 9.8 µM
CC50 (HL-60): 10.7 µM

O=C(c1ccc(OCCN2CCCCCC2)cc1)c1ccc(OCCN2CCCCCC2)cc1
IC50 [3]: 1.65 µM
CC50 at 48 h [9]: 13.9 µM
CC50 (HL-60): > 30 µM

CC(C)=C(c1ccc(OCCN2CCCCCC2)cc1)c1ccc(OCCN2CCCCCC2)cc1
IC50 [3]: 1.66 µM
CC50 at 48 h [9]: 11.1 µM
CC50 (HL-60): 10.7 µM

CC(=C(c1ccc(OCCN2CCCCCC2)cc1)c1ccc(OCCN2CCCCCC2)cc1)c1ccccc1
IC50 [3]: 0.9 µM
CC50 at 48 h [9]: 18.9 µM
CC50 (HL-60): 6.87 µM

CC(C)C[C@@H](C=O)NC(=O)[C@H](CC(C)C)NC(=O)[C@H](CC(C)C)NC(=O)OCc1ccccc1 [MG-132] (Cbz-Leu-Leu-Leu-aldehyde)
Activity (HeLa [12]): 5.6%
inhibition [13]: Active
inhibition (HeLa [14]): Active
inhibition [15]: Active
inhibition [16]: Active

C(=C(c1ccc(OCCN2CCCCCC2)cc1)c1ccc(OCCN2CCCCCC2)cc1)c1ccccc1
Ki [11]: 0.87 µM
IC50 [3]: 0.58 µM
CC50 at 48 h [9]: 6.06 µM
CC50 (HL-60): 9.73 µM

CCC(=C(c1ccc(OCCN2CCCC2)cc1)c1ccc(OCCN2CCCC2)cc1)c1ccccc1
inhibition (Homo sapiens [1]): inactive
inhibition (Homo sapiens [2]): inactive
IC50 [3]: 6.56 µM

CC/C(=C(\c1ccccc1)c1ccc(OCCN(C)C)cc1)c1ccccc1
Activity [17]: 112%
Activity [18]: 85%
Activity [19]: 145%

c1cc(C(=C2CCCC2)c2ccc(OCCN3CCCCCC3)cc2)ccc1OCCN1CCCCCC1
IC50 [3]: 2.7 µM
CC50 at 48 h [9]: 26.2 µM
CC50 (HL-60): 20.1 µM

CCC(CC)=C(c1ccc(OCCN2CCCCCC2)cc1)c1ccc(OCCN2CCCCCC2)cc1
IC50 [3]: 1.57 µM
CC50 at 48 h [9]: 6.02 µM
CC50 (HL-60): 8.87 µM

— ChEMBL document CHEMBL3098012, “A novel tamoxifen derivative, ridaifen-F, is a nonpeptidic small-molecule proteasome inhibitor” (Eur J Med Chem, 2014)
